# Reference: ChEMBL document CHEMBL5058577, “EUbOPEN Chemogenomics Library 2 (Multiplex)” (2022)
# Tested on: HEK-293T
# Assay: Multiplex assay against HEK293T
# Assay type: toxicity, cell-based
# Conditions: human
# How it was run: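 Cells stained live at seeding with Hoechst33342, BioTracker Green Microtubule Cytoskeleton Dye, MitoTracker Red and Annexin V Alexa Fluor 680 were imaged on a CQ1 microscope at 37°C and 5% CO2 after compound addition. Their classification by CellPathfinder machine-learning gating ran from Hoechst high-intensity objects versus normal cells, to healthy, pyknosed or fragmented nuclei among normal cells, to mitotic or apoptotic among pyknosed cells. Tubulin, mitochondrial-mass and membrane-permeability phenotypes are per cents of healthy-nucleus cells.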
# [1] = 12 h, 1 µM, compound concentration 1 uM, replicate 1
# [2] = 12 h, 1 µM, compound concentration 1 uM, replicate 2
# [3] = 12 h, 10 µM, compound concentration 10 uM, replicate 1
# [4] = 12 h, 10 µM, compound concentration 10 uM, replicate 2
# [5] = 24 h, 1 µM, compound concentration 1 uM, replicate 1
# [6] = 24 h, 1 µM, compound concentration 1 uM, replicate 2
# [7] = 24 h, 10 µM, compound concentration 10 uM, replicate 1
# [8] = 24 h, 10 µM, compound concentration 10 uM, replicate 2
# [9] = 48 h, 1 µM, compound concentration 1 uM, replicate 1
# [10] = 48 h, 1 µM, compound concentration 1 uM, replicate 2
# [11] = 48 h, 10 µM, compound concentration 10 uM, replicate 1
# [12] = 48 h, 10 µM, compound concentration 10 uM, replicate 2
structure (smiles),measurement,setting,value
COc1ccccc1N1CCN(C[C@@H](C(=O)NC(C)(C)C)c2ccccc2)CC1.Cl.Cl,Population Apoptotic (%),[1],24%
same,Population Fragmented Nuclei (%),[1],7%
same,Population Healthy Nuclei (%),[1],77%
same,Population Hoechst High Intensity Objects (%),[1],7%
same,Population Membrane Permeable-Phenotype (%),[1],0%
same,Population Mitochondria Different-Phenotype (%),[1],48%
same,Population Mitotic Cells (%),[1],75%
same,Population Normal (%),[1],92%
same,Population Pyknosed Nuclei (%),[1],14%
same,Population Tubulin-Different-Phenotype (%),[1],47%
same,Total Cell Count,[1],434
same,Population Apoptotic (%),[2],42%
same,Population Fragmented Nuclei (%),[2],4%
same,Population Healthy Nuclei (%),[2],76%
same,Population Hoechst High Intensity Objects (%),[2],6%
same,Population Mitochondria Different-Phenotype (%),[2],77%
same,Population Mitotic Cells (%),[2],57%
same,Population Normal (%),[2],93%
same,Population Pyknosed Nuclei (%),[2],19%
same,Population Tubulin-Different-Phenotype (%),[2],35%
same,Total Cell Count,[2],300
same,Population Apoptotic (%),[3],62%
same,Population Fragmented Nuclei (%),[3],7%
same,Population Healthy Nuclei (%),[3],69%
same,Population Hoechst High Intensity Objects (%),[3],7%
same,Population Membrane Permeable-Phenotype (%),[3],0%
same,Population Mitochondria Different-Phenotype (%),[3],88%
same,Population Mitotic Cells (%),[3],37%
same,Population Normal (%),[3],92%
same,Population Pyknosed Nuclei (%),[3],23%
same,Population Tubulin-Different-Phenotype (%),[3],74%
same,Total Cell Count,[3],333
same,Population Apoptotic (%),[4],58%
same,Population Fragmented Nuclei (%),[4],5%
same,Population Hoechst High Intensity Objects (%),[4],16%
same,Population Mitochondria Different-Phenotype (%),[4],79%
same,Population Mitotic Cells (%),[4],41%
same,Population Normal (%),[4],83%
same,Population Pyknosed Nuclei (%),[4],25%
same,Population Tubulin-Different-Phenotype (%),[4],59%
same,Total Cell Count,[4],231
same,Population Apoptotic (%),[5],19%
same,Population Fragmented Nuclei (%),[5],8%
same,Population Healthy Nuclei (%),[5],81%
same,Population Hoechst High Intensity Objects (%),[5],4%
same,Population Membrane Permeable-Phenotype (%),[5],0%
same,Population Mitochondria Different-Phenotype (%),[5],31%
same,Population Mitotic Cells (%),[5],80%
same,Population Normal (%),[5],95%
same,Population Pyknosed Nuclei (%),[5],9%
same,Population Tubulin-Different-Phenotype (%),[5],29%
same,Total Cell Count,[5],563
same,Population Apoptotic (%),[6],34%
same,Population Fragmented Nuclei (%),[6],11%
same,Population Healthy Nuclei (%),[6],76%
same,Population Hoechst High Intensity Objects (%),[6],6%
same,Population Mitochondria Different-Phenotype (%),[6],54%
same,Population Mitotic Cells (%),[6],65%
same,Population Normal (%),[6],93%
same,Population Pyknosed Nuclei (%),[6],11%
same,Population Tubulin-Different-Phenotype (%),[6],28%
same,Total Cell Count,[6],387
same,Population Apoptotic (%),[7],45%
same,Population Fragmented Nuclei (%),[7],8%
same,Population Healthy Nuclei (%),[7],68%
same,Population Hoechst High Intensity Objects (%),[7],7%
same,Population Membrane Permeable-Phenotype (%),[7],0%
same,Population Mitochondria Different-Phenotype (%),[7],77%
same,Population Mitotic Cells (%),[7],54%
same,Population Normal (%),[7],92%
same,Population Pyknosed Nuclei (%),[7],23%
same,Population Tubulin-Different-Phenotype (%),[7],61%
same,Total Cell Count,[7],377
same,Population Apoptotic (%),[8],66%
same,Population Healthy Nuclei (%),[8],76%
same,Population Hoechst High Intensity Objects (%),[8],14%
same,Population Mitochondria Different-Phenotype (%),[8],73%
same,Population Mitotic Cells (%),[8],33%
same,Population Normal (%),[8],85%
same,Population Pyknosed Nuclei (%),[8],15%
same,Population Tubulin-Different-Phenotype (%),[8],48%
same,Total Cell Count,[8],251
same,Population Apoptotic (%),[9],22%
same,Population Fragmented Nuclei (%),[9],13%
same,Population Healthy Nuclei (%),[9],78%
same,Population Hoechst High Intensity Objects (%),[9],2%
same,Population Membrane Permeable-Phenotype (%),[9],1%
same,Population Mitochondria Different-Phenotype (%),[9],19%
same,Population Mitotic Cells (%),[9],77%
same,Population Normal (%),[9],97%
same,Population Pyknosed Nuclei (%),[9],8%
same,Population Tubulin-Different-Phenotype (%),[9],18%
same,Total Cell Count,[9],908
same,Population Apoptotic (%),[10],38%
same,Population Fragmented Nuclei (%),[10],10%
same,Population Healthy Nuclei (%),[10],80%
same,Population Hoechst High Intensity Objects (%),[10],6%
same,Population Membrane Permeable-Phenotype (%),[10],0%
same,Population Mitochondria Different-Phenotype (%),[10],37%
same,Population Mitotic Cells (%),[10],61%
same,Population Normal (%),[10],93%
same,Population Pyknosed Nuclei (%),[10],9%
same,Population Tubulin-Different-Phenotype (%),[10],20%
same,Total Cell Count,[10],480
same,Population Apoptotic (%),[11],50%
same,Population Fragmented Nuclei (%),[11],14%
same,Population Healthy Nuclei (%),[11],72%
same,Population Hoechst High Intensity Objects (%),[11],6%
same,Population Membrane Permeable-Phenotype (%),[11],0%
same,Population Mitochondria Different-Phenotype (%),[11],59%
same,Population Mitotic Cells (%),[11],49%
same,Population Normal (%),[11],93%
same,Population Pyknosed Nuclei (%),[11],13%
same,Population Tubulin-Different-Phenotype (%),[11],44%
same,Total Cell Count,[11],467
same,Population Apoptotic (%),[12],62%
same,Population Fragmented Nuclei (%),[12],10%
same,Population Healthy Nuclei (%),[12],76%
same,Population Hoechst High Intensity Objects (%),[12],5%
same,Population Mitochondria Different-Phenotype (%),[12],58%
same,Population Mitotic Cells (%),[12],37%
same,Population Normal (%),[12],94%
same,Population Tubulin-Different-Phenotype (%),[12],36%
same,Total Cell Count,[12],375
